Calls of active or inactive are those of the source. The calls are words filed in the database; no cut-off is given here.
Tests used:
MDA-MB-231 [1] = assay: Growth inhibition of human MDA-MB-231 cells by MTT assay; format: functional
Summary of the method: (§1)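 Cells grown in RPMI 1640 with 10% FBS, plated at 2500 cells/well, treated across a dose range; growth read by MTT. GI50 taken from dose–response curves by nonlinear regression, at least three independent experiments.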

MDA-MB-468 [2] = assay: Growth inhibition of human MDA-MB-468 cells by MTT assay; format: functional; summary of the method: as §1
[3] = Growth inhibition of human SKBR3 cells by MTT assay; format: functional; conditions: SK-BR-3; summary of the method: as §1
MCF7 [4] = assay: Growth inhibition of human MCF7 cells by MTT assay; format: functional; summary of the method: as §1
LNCaP [5] = assay: Growth inhibition of human LNCAP cells by MTT assay; format: functional; summary of the method: as §1
[6] = Growth inhibition of human CWR22Rv1 cells by MTT assay; format: functional, CWR22R; conditions: 22Rv1; summary of the method: as §1
[7] = Growth inhibition of human PC3 cells by MTT assay; format: functional; conditions: PC-3; summary of the method: as §1
MCF7 [8] = assay: Reduction in Mnk1 protein expression in human MCF7 cells at 0.63 uM to 20 uM after 24 hrs by SDS-PAGE and Western blotting method; format: functional, cell-based
Summary of the method: (§2)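 Breast cancer cells in RPMI 1640 with 10% FBS treated 24 h at indicated concentrations, DMSO vehicle control; equal protein loaded on SDS–PAGE and immunoblotted for Mnk1, Mnk2, peIF4E, eIF4E and cleaved PARP; blots reprobed for GAPDH as loading control.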

MCF7 [9] = assay: Reduction in Mnk2 protein expression in human MCF7 cells at 0.63 uM to 20 uM after 24 hrs by SDS-PAGE and Western blotting method; format: functional, cell-based; summary of the method: as §2
MCF7 [10] = assay: Reduction in peIF4E protein expression in human MCF7 cells at 0.63 uM to 20 uM after 24 hrs by SDS-PAGE and Western blotting method; format: functional, cell-based
Summary of the method: (§3)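 MCF-7, MDA-MB-231 and MDA-MB-468 cells, kept in RPMI 1640 with 10% FBS, were exposed for 24 h to a range of concentrations, with DMSO vehicle controls. Equal protein from lysates was separated by SDS–PAGE and probed for Mnk1, Mnk2, peIF4E, eIF4E and cPARP. GAPDH reprobing served as loading control.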

MDA-MB-231 [11] = assay: Reduction in Mnk1 protein expression in human MDA-MB-231 cells at 0.63 uM to 20 uM after 24 hrs by SDS-PAGE and Western blotting method; format: functional, cell-based; summary of the method: as §2
MDA-MB-231 [12] = assay: Reduction in Mnk2 protein expression in human MDA-MB-231 cells at 0.63 uM to 20 uM after 24 hrs by SDS-PAGE and Western blotting method; format: functional, cell-based; summary of the method: as §2
MDA-MB-231 [13] = assay: Reduction in peIF4E protein expression in human MDA-MB-231 cells at 0.63 uM to 20 uM after 24 hrs by SDS-PAGE and Western blotting method; format: functional, cell-based; summary of the method: as §3
MDA-MB-468 [14] = assay: Reduction in Mnk1 protein expression in human MDA-MB-468 cells at 0.63 uM to 20 uM after 24 hrs by SDS-PAGE and Western blotting method; format: functional, cell-based; summary of the method: as §2
MDA-MB-468 [15] = assay: Reduction in Mnk2 protein expression in human MDA-MB-468 cells at 0.63 uM to 20 uM after 24 hrs by SDS-PAGE and Western blotting method; format: functional, cell-based; summary of the method: as §2
MDA-MB-468 [16] = assay: Reduction in peIF4E protein expression in human MDA-MB-468 cells at 0.63 uM to 20 uM after 24 hrs by SDS-PAGE and Western blotting method; format: functional, cell-based; summary of the method: as §3
MDA-MB-468 [17] = assay: Effect on total eIF4E protein expression in human MDA-MB-468 cells at 0.63 uM to 20 uM after 24 hrs by SDS-PAGE and Western blotting method; format: functional, cell-based; summary of the method: as §2
MDA-MB-231 [18] = assay: Effect on total eIF4E protein expression in human MDA-MB-231 cells at 0.63 uM to 20 uM after 24 hrs by SDS-PAGE and Western blotting method; format: functional, cell-based; summary of the method: as §2
MCF7 [19] = assay: Effect on total eIF4E protein expression in human MCF7 cells at 0.63 uM to 20 uM after 24 hrs by SDS-PAGE and Western blotting method; format: functional, cell-based; summary of the method: as §2
MDA-MB-468 [20] = assay: Induction of apoptosis in human MDA-MB-468 cells assessed as increase in c-PARP formation at 0.63 uM to 20 uM after 24 hrs by SDS-PAGE and Western blotting method; format: functional, cell-based; summary of the method: as §2
MCF7 [21] = assay: Induction of apoptosis in human MCF7 cells assessed as increase in c-PARP formation at 0.63 uM to 20 uM after 24 hrs by SDS-PAGE and Western blotting method; format: functional, cell-based; summary of the method: as §2
MDA-MB-231 [22] = assay: Induction of apoptosis in human MDA-MB-231 cells assessed as increase in c-PARP formation at 0.63 uM to 20 uM after 24 hrs by SDS-PAGE and Western blotting method; format: functional, cell-based; summary of the method: as §2
LNCaP [23] = assay: Reduction in fAR protein expression in human LNCAP cells at 0.6 uM to 20 uM after 24 hrs by SDS-PAGE and Western blotting method; format: functional, cell-based
Summary of the method: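 LNCaP cells were treated for 24 h across 0.6–20 μM, with vehicle (DMSO) controls. Equal protein from lysates was run on SDS–PAGE and immunoblotted for fAR, Mnk1/2, peIF4E, cyclin D1 and cleaved PARP. Blots were reprobed for β-actin as loading control.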

LNCaP [24] = assay: Reduction in Mnk1 protein expression in human LNCAP cells at 0.6 uM to 20 uM after 24 hrs by SDS-PAGE and Western blotting method; format: functional, cell-based
Summary of the method: (§4)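 LNCaP cells (RPMI 1640, 10% FBS) exposed 24 h to 0.6–20 μM, DMSO vehicle control; equal protein on SDS–PAGE, immunoblotted for fAR, Mnk1/2, peIF4E, cyclin D1 and cleaved PARP; β-actin reprobe for loading.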

LNCaP [25] = assay: Reduction in Mnk2 protein expression in human LNCAP cells at 0.6 uM to 20 uM after 24 hrs by SDS-PAGE and Western blotting method; format: functional, cell-based; summary of the method: as §4
LNCaP [26] = assay: Effect on total eIF4E protein expression in human LNCAP cells at 0.6 uM to 20 uM after 24 hrs by SDS-PAGE and Western blotting method; format: functional, cell-based
LNCaP [27] = assay: Induction of apoptosis in human LNCAP cells assessed as reduction in cyclin D1 levels at 0.6 uM to 20 uM after 24 hrs by SDS-PAGE and Western blotting method; format: functional, cell-based; summary of the method: as §4
PC-3 = assay: Inhibition of cell migration of human PC3 cells at 5 uM after 24 hrs by wound healing assay; format: functional, cell-based
Summary of the method: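 Cells (5 × 10⁵ per well) grown to confluence, monolayer scratched at time zero, then exposed to 5 μM for 24 h; initial and final wounds photographed at 100×.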

LNCaP [28] = assay: Induction of apoptosis in human LNCAP cells assessed as increase in c-PARP formation at 0.6 uM to 20 uM after 24 hrs by SDS-PAGE and Western blotting method; format: functional, cell-based; summary of the method: as §4
[29] = molecular target: T1, Androgen receptor (Homo sapiens) (UniProt P10275); conditions: LNCaP, at 10 µM
T1 sequence (whole entry): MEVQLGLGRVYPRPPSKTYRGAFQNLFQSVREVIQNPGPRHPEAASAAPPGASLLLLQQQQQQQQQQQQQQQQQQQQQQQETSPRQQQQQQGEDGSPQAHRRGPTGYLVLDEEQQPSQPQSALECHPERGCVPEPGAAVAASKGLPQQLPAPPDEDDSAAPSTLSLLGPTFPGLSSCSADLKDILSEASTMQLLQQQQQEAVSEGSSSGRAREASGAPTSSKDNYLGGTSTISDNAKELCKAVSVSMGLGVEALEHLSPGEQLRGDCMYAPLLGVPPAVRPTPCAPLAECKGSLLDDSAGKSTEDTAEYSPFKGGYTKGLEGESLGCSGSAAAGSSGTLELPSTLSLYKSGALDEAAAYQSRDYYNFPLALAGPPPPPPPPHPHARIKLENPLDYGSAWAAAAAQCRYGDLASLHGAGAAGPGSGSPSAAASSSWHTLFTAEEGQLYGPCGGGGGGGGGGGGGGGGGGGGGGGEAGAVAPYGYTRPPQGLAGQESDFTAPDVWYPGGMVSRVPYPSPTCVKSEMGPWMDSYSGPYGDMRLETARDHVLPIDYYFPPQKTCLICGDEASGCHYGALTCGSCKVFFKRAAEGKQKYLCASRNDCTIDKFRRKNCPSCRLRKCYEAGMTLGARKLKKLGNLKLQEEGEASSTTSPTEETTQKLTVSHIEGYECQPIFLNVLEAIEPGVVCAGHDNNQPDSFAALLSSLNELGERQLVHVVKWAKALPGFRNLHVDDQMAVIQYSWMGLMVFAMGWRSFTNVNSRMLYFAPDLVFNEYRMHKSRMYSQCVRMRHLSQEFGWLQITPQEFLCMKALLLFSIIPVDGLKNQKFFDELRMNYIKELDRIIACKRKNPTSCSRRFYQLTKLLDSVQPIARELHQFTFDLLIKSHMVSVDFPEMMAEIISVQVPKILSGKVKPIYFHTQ

CC1=C(/C=C/C(C)=C/C=C/C(C)=C/C(=O)O)C(C)(C)CCC1 [TRETINOIN]
GI50 (MDA-MB-231 [1]): 14.1 µM
GI50 (MDA-MB-468 [2]): 14.1 µM
GI50 [3]: 22.9 µM

CC1=C(/C=C/C(C)=C/C=C/C(C)=C\C(=O)Nc2ccccc2O)C(C)(C)CCC1n1ccnc1 (stereo not drawn)
GI50 (MCF7 [4]): 1090 nM
GI50 (MDA-MB-231 [1]): 4.67 µM
GI50 (MDA-MB-468 [2]): 3.03 µM
GI50 [3]: 3.89 µM
GI50 (LNCaP [5]): 3230 nM
GI50 [6]: 2230 nM
GI50 [7]: 15.5 µM

CC1=C(/C=C/C(C)=C/C=C/C(C)=C\C(=O)NCCc2ccc(O)cc2)C(C)(C)CC=C1c1cncnc1
GI50 (MCF7 [4]): 2960 nM
GI50 (MDA-MB-231 [1]): 14.5 µM
GI50 (MDA-MB-468 [2]): 23.4 µM
GI50 [3]: 24 µM

CC1=C(/C=C/C(C)=C/C=C/C(C)=C\C(=O)Nc2ccccc2)C(C)(C)CC=C1c1cccnc1
GI50 (MCF7 [4]): 8320 nM
GI50 (MDA-MB-231 [1]): 25.1 µM
GI50 (MDA-MB-468 [2]): 39.8 µM
GI50 [3]: 47.4 µM

CC1=C(/C=C/C(C)=C/C=C/C(C)=C\C(=O)NCc2cccc(F)c2)C(C)(C)CCC1n1ccnc1 (stereo not drawn)
GI50 (MCF7 [4]): 1810 nM
GI50 (MDA-MB-231 [1]): 1.65 µM
GI50 (MDA-MB-468 [2]): 3.09 µM
GI50 [3]: 4.24 µM

CC(=O)C1=C(O)C=C2Oc3c(C(N)=O)c(O)cc(O)c3[C@@]2(C)C1=O
GI50 (MDA-MB-231 [1]): 43.6 µM
GI50 (MDA-MB-468 [2]): 47.9 µM
GI50 [3]: 26 µM

CC1=C(/C=C/C(C)=C/C=C/C(C)=C/C(=O)Nc2ccc(O)cc2)C(C)(C)CCC1 [FENRETINIDE]
GI50 (MCF7 [4]): 4650 nM
GI50 (MDA-MB-231 [1]): 11.1 µM
GI50 (MDA-MB-468 [2]): 6.02 µM
GI50 [3]: 3.98 µM

CC1=C(/C=C/C(C)=C/C=C/C(C)=C\C(=O)Nc2ccccc2)C(C)(C)CCC1n1ccnc1 (stereo not drawn)
GI50 (MCF7 [4]): 1900 nM
GI50 (MDA-MB-231 [1]): 1.74 µM
GI50 (MDA-MB-468 [2]): 2.54 µM
GI50 [3]: 1.73 µM
GI50 (LNCaP [5]): 2690 nM
GI50 [6]: 1280 nM
GI50 [7]: 8.91 µM
inhibition (MCF7 [8]): Dose-dependent effect
inhibition (MCF7 [9]): Dose-dependent effect
inhibition (MCF7 [10]): Dose-dependent effect
inhibition (MDA-MB-231 [11]): Dose-dependent effect
inhibition (MDA-MB-231 [12]): Dose-dependent effect
inhibition (MDA-MB-231 [13]): Dose-dependent effect
inhibition (MDA-MB-468 [14]): Dose-dependent effect
inhibition (MDA-MB-468 [15]): Dose-dependent effect
inhibition (MDA-MB-468 [16]): Dose-dependent effect
Activity (MDA-MB-468 [17]): inactive
Activity (MDA-MB-231 [18]): inactive
Activity (MCF7 [19]): inactive
Activity (MDA-MB-468 [20]): Dose-dependent effect
Activity (MCF7 [21]): Dose-dependent effect
Activity (MDA-MB-231 [22]): Dose-dependent effect
inhibition (LNCaP [23]): Dose-dependent effect
inhibition (LNCaP [24]): Dose-dependent effect
inhibition (LNCaP [25]): Dose-dependent effect
Activity (LNCaP [26]): inactive
Activity (LNCaP [27]): Active
inhibition (PC-3): Active
Activity (LNCaP [28]): Active
inhibition [29]: Active

CC1=C(/C=C/C(C)=C/C=C/C(C)=C\C(=O)NCc2ccc(O)cc2)C(C)(C)CC=C1c1cncnc1
GI50 (MCF7 [4]): 4960 nM
GI50 (MDA-MB-231 [1]): 11.5 µM
GI50 (MDA-MB-468 [2]): 19.1 µM
GI50 [3]: 11.5 µM
